Assays:
[1] = tested on: MCF7; experiment: Cytotoxicity against human MCF7 cells after 72 hrs by MTS assay; format: functional, cell-based; details: mcf7
Summary of the method: (§1)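 Cells kept in DMEM with 10% FBS and 1% penicillin-streptomycin, seeded in 96-well plates for 24 h, then exposed to a range of drug concentrations for 72 h at 0.1% DMSO; viability read by MTS assay per manufacturer's protocol.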

[2] = tested on: A549; experiment: Cytotoxicity against human A549 cells after 72 hrs by MTS assay; format: functional, cell-based; details: a549; summary of the method: as §1
[3] = molecular target: T1, Histone deacetylase 8 (Homo sapiens, UniProt Q9BY41); experiment: Inhibition of recombinant HDAC8 (unknown origin) expressed in Escherichia coli BL21(DE3) after 60 mins using trichostatin A by label-free mass spectrometry-based SAMDI assay
T1 sequence (Q9BY41 whole entry): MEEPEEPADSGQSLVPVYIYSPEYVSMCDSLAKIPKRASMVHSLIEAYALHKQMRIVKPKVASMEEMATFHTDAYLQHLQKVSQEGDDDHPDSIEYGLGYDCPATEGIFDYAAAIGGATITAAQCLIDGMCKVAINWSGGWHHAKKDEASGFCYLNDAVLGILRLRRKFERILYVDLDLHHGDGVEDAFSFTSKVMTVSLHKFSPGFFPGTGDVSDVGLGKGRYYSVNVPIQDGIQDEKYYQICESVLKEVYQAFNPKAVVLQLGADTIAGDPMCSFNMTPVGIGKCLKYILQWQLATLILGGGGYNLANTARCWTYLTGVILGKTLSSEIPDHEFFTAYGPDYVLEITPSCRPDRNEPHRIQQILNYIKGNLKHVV

[4] = molecular target: Histone deacetylase 1 (Homo sapiens, UniProt Q13547); experiment: Inhibition of recombinant HDAC1 (unknown origin) expressed in Escherichia coli BL21(DE3) after 60 mins using trichostatin A by label-free mass spectrometry-based SAMDI assay
Sequence of Histone deacetylase 1 (Q13547 whole entry): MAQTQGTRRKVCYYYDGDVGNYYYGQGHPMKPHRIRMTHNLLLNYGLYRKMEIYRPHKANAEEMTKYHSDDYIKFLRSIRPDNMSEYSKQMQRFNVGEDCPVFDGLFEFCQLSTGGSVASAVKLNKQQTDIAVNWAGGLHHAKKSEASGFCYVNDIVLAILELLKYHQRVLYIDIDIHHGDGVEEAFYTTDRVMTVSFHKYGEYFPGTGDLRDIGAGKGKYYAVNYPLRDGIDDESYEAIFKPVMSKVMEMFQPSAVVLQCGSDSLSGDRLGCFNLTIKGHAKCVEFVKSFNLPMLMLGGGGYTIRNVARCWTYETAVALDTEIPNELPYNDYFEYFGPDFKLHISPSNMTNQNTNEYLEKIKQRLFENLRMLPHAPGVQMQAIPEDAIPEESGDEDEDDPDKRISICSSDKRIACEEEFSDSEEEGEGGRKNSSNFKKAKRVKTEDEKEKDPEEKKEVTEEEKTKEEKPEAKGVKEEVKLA

[5] = molecular target: T2, Protein deacetylase HDAC6 (Homo sapiens, UniProt Q9UBN7); experiment: Inhibition of recombinant HDAC6 (unknown origin) expressed in Escherichia coli BL21(DE3) after 60 mins using trichostatin A by label-free mass spectrometry-based SAMDI assay
T2 sequence (Q9UBN7 whole entry): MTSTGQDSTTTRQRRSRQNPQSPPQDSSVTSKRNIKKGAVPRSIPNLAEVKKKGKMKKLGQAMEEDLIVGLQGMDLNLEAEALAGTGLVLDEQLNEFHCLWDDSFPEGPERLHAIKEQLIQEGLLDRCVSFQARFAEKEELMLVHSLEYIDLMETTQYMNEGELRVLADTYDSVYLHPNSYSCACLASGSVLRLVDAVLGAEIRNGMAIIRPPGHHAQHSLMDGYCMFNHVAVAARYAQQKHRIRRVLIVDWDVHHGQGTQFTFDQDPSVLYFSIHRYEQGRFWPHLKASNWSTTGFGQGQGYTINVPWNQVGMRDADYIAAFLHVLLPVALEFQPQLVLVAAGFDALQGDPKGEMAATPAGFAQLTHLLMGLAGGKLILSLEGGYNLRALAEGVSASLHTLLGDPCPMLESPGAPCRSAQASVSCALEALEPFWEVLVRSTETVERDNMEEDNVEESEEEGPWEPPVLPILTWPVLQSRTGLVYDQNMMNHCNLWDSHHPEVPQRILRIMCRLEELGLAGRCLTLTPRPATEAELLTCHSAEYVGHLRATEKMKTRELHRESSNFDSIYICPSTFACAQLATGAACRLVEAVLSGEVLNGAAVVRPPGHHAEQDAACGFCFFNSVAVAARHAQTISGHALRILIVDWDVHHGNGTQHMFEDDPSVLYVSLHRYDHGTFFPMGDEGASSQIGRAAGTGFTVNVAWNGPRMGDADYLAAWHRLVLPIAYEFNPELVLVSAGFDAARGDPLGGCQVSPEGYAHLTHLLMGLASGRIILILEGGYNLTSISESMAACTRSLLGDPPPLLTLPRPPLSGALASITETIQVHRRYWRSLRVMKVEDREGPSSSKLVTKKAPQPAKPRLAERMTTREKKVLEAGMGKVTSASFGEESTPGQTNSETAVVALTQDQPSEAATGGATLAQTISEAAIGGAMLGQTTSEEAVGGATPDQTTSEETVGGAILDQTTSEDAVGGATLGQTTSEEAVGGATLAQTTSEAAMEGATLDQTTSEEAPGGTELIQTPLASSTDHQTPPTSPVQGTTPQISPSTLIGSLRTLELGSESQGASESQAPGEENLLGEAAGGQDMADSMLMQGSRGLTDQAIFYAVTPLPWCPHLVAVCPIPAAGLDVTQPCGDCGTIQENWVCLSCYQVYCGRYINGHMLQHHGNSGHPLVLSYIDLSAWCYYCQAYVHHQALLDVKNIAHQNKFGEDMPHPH

[6] = organism: Homo sapiens; details: at 1 µM
[7] = Inhibition of NTHi-induced NF-kappaB activation in human BEAS-2B cells treated 1 hr before NTHi stimulation measured after 5 hrs by luciferase assay; format: cell-based; details: Homo sapiens, BEAS-2B; read-out: IC50

SMILES	IC50 [3] [µM]	IC50 [4] [µM]	IC50 [5] [µM]	IC50 [1]	IC50 [2]	Imax [6] [%]	IC50 [7] [µM]
CC[C@@H]1OC(=O)[C@@H](C)[C@H](O[C@H]2C[C@@](C)(OC)[C@@H](O)[C@H](C)O2)[C@@H](C)[C@H](O[C@H]2O[C@@H](C)C[C@@H](N(C)C)[C@@H]2O)[C@](C)(O)C[C@H](C)CN(Cc2ccc(-c3cn(CCCCC(=O)NO)nn3)cc2)[C@H](C)[C@H](O)[C@@]1(C)O	> 10	2.55	0.0245	Not Active	Not Active	–	–
CC[C@H]1OC(=O)[C@@H](C)[C@H](O[C@H]2C[C@@](C)(OC)[C@@H](O)[C@H](C)O2)[C@H](C)[C@H](O[C@H]2O[C@@H](C)C[C@@H](N(C)Cc3ccc(-c4cn(CCCC(=O)NO)nn4)cc3)[C@@H]2O)[C@@](C)(O)C[C@H](C)CN(C)[C@@H](C)[C@H](O)[C@@]1(C)O	> 10	> 10	0.106	Not Active	Not Active	–	–
CC[C@@H]1OC(=O)[C@H](C)[C@@H](O[C@@H]2C[C@](C)(OC)[C@@](O)(CN(C)Cc3ccc(-c4cn(CCCCCC(=O)NO)nn4)cc3)[C@@H](C)O2)[C@@H](C)[C@@H](O[C@@H]2O[C@H](C)C[C@H](N(C)C)[C@H]2O)[C@](C)(O)C[C@@H](C)CN(C)[C@H](C)[C@@H](O)[C@]1(C)O	0.786	0.203	0.0319	–	–	46.1	0.368
CC[C@H]1OC(=O)[C@H](C)[C@@H](O[C@@H]2C[C@](C)(OC)[C@@](O)(CN(C)Cc3ccc(-c4cn(CCCCCC(=O)NO)nn4)cc3)[C@@H](C)O2)[C@@H](C)[C@@H](O[C@H]2O[C@@H](C)C[C@@H](N(C)C)[C@@H]2O)[C@](C)(OC)C[C@@H](C)C(=O)[C@H](C)[C@H](O)[C@]1(C)O	0.985	0.652	0.00589	–	–	50.7	0.785
CC[C@H]1OC(=O)[C@H](C)C(=O)[C@H](C)[C@@H](O[C@@H]2O[C@H](C)C[C@H](N(C)Cc3ccc(-c4cn(CC(=O)NO)nn4)cc3)[C@H]2O)[C@@](C)(OC)C[C@@H](C)C2=NCCN3C(=O)O[C@@]1(C)[C@H]3[C@H]2C	2.85	> 10	> 10	–	–	–	–
CC[C@H]1OC(=O)[C@H](C)[C@@H](O[C@@H]2C[C@](C)(OC)[C@H](O)[C@@H](C)O2)[C@H](C)[C@@H](O[C@@H]2O[C@H](C)C[C@H](N(C)C)[C@H]2O)[C@@](C)(O)C[C@@H](C)CN(Cc2ccc(-c3cn(CCC(=O)NO)nn3)cc2)[C@@H](C)[C@@H](O)[C@]1(C)O	> 10	> 10	1.23	–	–	–	–
CC[C@@H]1OC(=O)[C@@H](C)[C@H](O[C@H]2C[C@@](C)(OC)[C@@H](O)[C@H](C)O2)[C@H](C)[C@H](O[C@@H]2O[C@H](C)C[C@H](N(C)Cc3ccc(-c4cn(CCC(=O)NO)nn4)cc3)[C@H]2O)[C@@](C)(OC)C[C@H](C)C(=O)[C@@H](C)[C@@H](O)[C@@]1(C)O	2.45	> 10	0.919	–	–	–	–
CC[C@@H]1OC(=O)[C@@H](C)[C@H](O[C@@H]2C[C@](C)(OC)[C@@](O)(CN(C)C)[C@@H](C)O2)[C@H](C)[C@H](O[C@@H]2O[C@H](C)C[C@H](N(C)Cc3ccc(-c4cn(CCCCCC(=O)NO)nn4)cc3)[C@H]2O)[C@@](C)(OC)C[C@H](C)C(=O)[C@@H](C)[C@@H](O)[C@@]1(C)O	3.2	0.201	0.0329	–	–	–	–
CC[C@@H]1OC(=O)[C@H](C)[C@@H](O[C@@H]2C[C@](C)(OC)[C@H](O)[C@@H](C)O2)[C@@H](C)[C@@H](O[C@@H]2O[C@H](C)C[C@H](N(C)Cc3ccccc3-c3cn(CCCCCC(=O)NO)nn3)[C@H]2O)[C@](C)(O)C[C@@H](C)CN(C)[C@H](C)[C@@H](O)[C@]1(C)O	4.3	0.613	0.178	–	–	–	–
CC[C@H]1OC(=O)[C@H](C)[C@@H](O[C@@H]2C[C@](C)(OC)[C@H](O)[C@@H](C)O2)[C@H](C)[C@@H](O[C@@H]2O[C@H](C)C[C@H](N(C)C)[C@H]2O)[C@@](C)(O)C[C@@H](C)CN(Cc2ccc(-c3cn(CCCC(=O)NO)nn3)cc2)[C@@H](C)[C@@H](O)[C@]1(C)O	2.77	> 10	0.62	–	–	–	–

Continued, in another order:

IC50 [3] [µM]	IC50 [4] [µM]	IC50 [5] [µM]	SMILES	IC50 [1]	IC50 [2]	Imax [6] [%]	IC50 [7] [µM]
2.45	> 10	0.0754	CC[C@H]1OC(=O)[C@H](C)C(=O)[C@H](C)[C@@H](O[C@@H]2O[C@H](C)C[C@H](N(C)Cc3ccccc3-c3cn(CCCCCCC(=O)NO)nn3)[C@H]2O)[C@@](C)(OC)C[C@@H](C)C2=NCCN3C(=O)O[C@@]1(C)[C@H]3[C@H]2C	Not Active	Not Active	–	–
2.24	> 10	0.194	CC[C@H]1OC(=O)[C@H](C)C(=O)[C@H](C)[C@@H](O[C@@H]2O[C@H](C)C[C@H](N(C)Cc3ccc(-c4cn(CCCC(=O)NO)nn4)cc3)[C@H]2O)[C@@](C)(OC)C[C@@H](C)C2=NCCN3C(=O)O[C@@]1(C)[C@H]3[C@H]2C	–	–	–	–
2.37	0.145	0.0103	CC[C@H]1OC(=O)[C@H](C)[C@@H](O[C@@H]2C[C@](C)(OC)[C@H](O)[C@@H](C)O2)[C@H](C)[C@@H](O[C@@H]2O[C@H](C)C[C@H](N(C)C)[C@H]2O)[C@@](C)(O)C[C@@H](C)CN(Cc2ccc(-c3cn(CCCCCC(=O)NO)nn3)cc2)[C@@H](C)[C@@H](O)[C@]1(C)O	–	–	–	–
0.709	0.531	0.0953	CC[C@H]1OC(=O)[C@@H](C)[C@H](O[C@H]2C[C@@](C)(OC)[C@](O)(CN(C)Cc3ccc(-c4cn(CCCCC(=O)NO)nn4)cc3)[C@H](C)O2)[C@H](C)[C@H](O[C@H]2O[C@@H](C)C[C@@H](N(C)C)[C@@H]2O)[C@@](C)(O)C[C@H](C)CN(C)[C@@H](C)[C@H](O)[C@@]1(C)O	–	–	–	–
0.817	0.0504	0.0313	CC[C@H]1OC(=O)[C@@H](C)[C@H](O[C@H]2C[C@@](C)(OC)[C@](O)(CN(C)Cc3ccc(-c4cn(CCCCCCC(=O)NO)nn4)cc3)[C@H](C)O2)[C@H](C)[C@H](O[C@H]2O[C@@H](C)C[C@@H](N(C)C)[C@@H]2O)[C@@](C)(O)C[C@H](C)CN(C)[C@@H](C)[C@H](O)[C@@]1(C)O	Not Active	Not Active	–	–
0.986	9.91	0.0709	CC[C@H]1OC(=O)[C@H](C)[C@@H](O[C@@H]2C[C@](C)(OC)[C@H](O)[C@@H](C)O2)[C@@H](C)[C@@H](O[C@H]2O[C@@H](C)C[C@@H](N(C)Cc3ccc(-c4cn(CCCC(=O)NO)nn4)cc3)[C@@H]2O)[C@](C)(OC)C[C@@H](C)C(=O)[C@H](C)[C@H](O)[C@]1(C)O	–	–	–	–
1.28	0.923	0.0309	CC[C@@H]1OC(=O)[C@H](C)[C@@H](O[C@@H]2C[C@](C)(OC)[C@H](O)[C@@H](C)O2)[C@@H](C)[C@@H](O[C@@H]2O[C@H](C)C[C@H](N(C)Cc3ccccc3-c3cn(CCCCCCC(=O)NO)nn3)[C@H]2O)[C@](C)(O)C[C@@H](C)CN(C)[C@H](C)[C@@H](O)[C@]1(C)O	Not Active	Not Active	–	–

From ChEMBL document CHEMBL3734738, “A structure-activity relationship of non-peptide macrocyclic histone deacetylase inhibitors and their anti-proliferative and anti-inflammatory activities” (Bioorg Med Chem, 2015)
